What was measured:
[1] = substrate: O=C(O)CC(=O)C(=O)O; experiment: Binding affinity to Mycobacterium tuberculosis wild type CitA expressed in Escherichia coli cells assessed as catalytic constant by Michaelis-Menten analysis
Outline: (§1)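 His-tagged CitA (wild type or variant) was expressed in E. coli, purified by cobalt affinity and size exclusion, then dialysed against 20 mM Tris pH 8.0. Activity was measured by DTNB (300 μM) thiol detection of released CoA at 412 nm, with OAA and AcCoA substrates and 10 nM enzyme, in 50 mM Tris pH 8.0 at 25 °C. A no-enzyme control was run. Triplicate runs were fitted to Michaelis–Menten.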

[2] = substrate: O=C(O)CC(=O)C(=O)O; experiment: Binding affinity to Mycobacterium tuberculosis wild type CitA expressed in Escherichia coli cells assessed as apparent Km by Michaelis-Menten analysis; outline: as §1
[3] = substrate: O=C(O)CC(=O)C(=O)O; experiment: Binding affinity to Mycobacterium tuberculosis wild type CitA expressed in Escherichia coli cells assessed as Kcat/Km by Michaelis-Menten analysis; outline: as §1
[4] = substrate: O=C(O)CC(=O)C(=O)O; experiment: Binding affinity to Mycobacterium tuberculosis wild type CitA expressed in Escherichia coli cells assessed as Vmax by Michaelis-Menten analysis; outline: as §1

B1: Putative citrate synthase 2 (Mycobacterium tuberculosis), P9WPD3 (protein)
chain: MTVVPENFVPGLDGVVAFTTEIAEPDKDGGALRYRGVDIEDLVSQRVTFGDVWALLVDGNFGSGLPPAEPFPLPIHSGDVRVDVQAGLAMLAPIWGYAPLLDIDDATARQQLARASVMALSYVAQSARGIYQPAVPQRIIDECSTVTARFMTRWQGEPDPRHIEAIDAYWVSAAEHGMNASTFTARVIASTGADVAAALSGAIGAMSGPLHGGAPARVLPMLDEVERAGDARSVVKGILDRGEKLMGFGHRVYRAEDPRARVLRAAAERLGAPRYEVAVAVEQAALSELRERRPDRAIETNVEFWAAVVLDFARVPANMMPAMFTCGRTAGWCAHILEQKRLGKLVRPSAIYVGPGPRSPESVDGWERVLTTA
kcat [1]: 340 min⁻¹
Km [2]: 14.3 µM
kcat/Km [3]: 24 min⁻¹ µM⁻¹
Vmax [4]: 3.4 µM/min
